From ChEMBL document CHEMBL4706591, “Diphenyl triazine hybrids inhibit α-synuclein fibrillogenesis: Design, synthesis and in vitro efficacy studies” (Eur J Med Chem, 2020) come the findings set out here.

The source made the active and inactive calls. The rule behind the calls is not given here.

Data set [1] addresses Alpha-synuclein (Homo sapiens) (UniProt P37840). The experiment in a line: Inhibition of recombinant alpha-synuclein (unknown origin) aggregation expressed in Escherichia coli BL21 (DE3) cells at 1:1 compound-protein molar ratio measured for every 30 mins in presence of ThT by spectrofluorometry. An outline of the steps:
(§1)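 Recombinant α-syn from E. coli BL21(DE3), extracted by osmotic shock, purified on DEAE-Sepharose with 50–500 mM NaCl gradient. Run at 37 °C; Ex 440/Em 485 nm read every 30 min after 30 s orbital shaking, until plateau. Four wells each. Each well fitted to a sigmoid giving t1/2, kapp = 1/τ, and tlag from lag/elongation intercept, then averaged; Student's t-test.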

The target is the same in data set [2]. The data set is described as follows: Inhibition of recombinant alpha-synuclein (unknown origin) aggregation expressed in Escherichia coli BL21 (DE3) cells assessed as final plateau fluorescence at 1:1 compound-protein molar ratio measured for every 30 mins in presence of ThT by spectrofluorometry relative to control. A digest of the protocol: as §1
Data set [3] can be described thus: Aggregation property of the compound assessed as change in ThT fluorescence in presence of Thioflavin T. Format: physicochemical. As to conditions: 336 h; time 2 weeks. A digest of the protocol: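 Compound alone incubated with ThT without α-syn for over 2 weeks; ThT fluorescence monitored to exclude self-aggregation interference.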
Data set [4] deals with Alpha-synuclein (Homo sapiens) (UniProt P37840). The data set is described as follows: Inhibition of recombinant alpha-synuclein (unknown origin) aggregation expressed in Escherichia coli BL21 (DE3) cells assessed as elongation phase time at 1:1 compound-protein molar ratio measured for every 30 mins in presence of ThT by spectrofluorometry (reference value: 31.2 +/- 0.6 hrs). Particulars: dose 70.0 µM. An outline of the steps: as §1

For data set [5] the target is unchanged. The data set is described as follows: Inhibition of recombinant alpha-synuclein (unknown origin) aggregation expressed in Escherichia coli BL21 (DE3) cells assessed as lag time at 1:1 compound-protein molar ratio measured for every 30 mins in presence of ThT by spectrofluorometry (reference value: 15.1 +/- 0.9 hrs). An outline of the steps:
as §1

For data set [6] the target is unchanged. The experiment in a line: Inhibition of recombinant alpha-synuclein (unknown origin) aggregation expressed in Escherichia coli BL21 (DE3) cells assessed as apparent elongation rate constant at 1:1 compound-protein molar ratio measured for every 30 mins in presence of ThT by spectrofluorometry (reference value: 108.7 +/- 1.8 10^-3/hr). An outline of the steps:
as §1

Data set [7] has the same target. The experiment in a line: Inhibition of recombinant alpha-synuclein (unknown origin) aggregation expressed in Escherichia coli BL21 (DE3) cells assessed as reduction in fluorescent labeled aggregates at 20 uM incubated for >=66 hrs by ThT dye based inverted fluorescence microscopic analysis. Particulars: time hrs >=66. A digest of the protocol:
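After the ThT kinetic run (about 66 h), 10 µL of control or compound-incubated α-syn mixed with 20 µM ThT was placed on a glass slide under a coverslip. Imaged on an inverted fluorescence microscope, FITC filter, 100× oil objective, with constant laser power and intensity.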

Data set [8] shares this target. The data set is described as follows: Disruption of recombinant preformed alpha-synuclein (unknown origin) aggregation expressed in Escherichia coli BL21 (DE3) at 20 uM incubated for 5 days by ThT dye based inverted fluorescence microscopic analysis. Particulars: time 5.0 day. An outline of the steps:
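Preformed α-syn aggregates incubated with compound at 1:1 molar ratio at 37 °C for 5 days, without ThT, in a sealed plate, one well each. Samples then stained with ThT and imaged on an inverted fluorescence microscope through a FITC filter with constant imaging parameters.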

For data set [9], the system named is MEF. The data set is described as follows: Cytotoxicity against mouse MEF cells at 10 uM incubated for 24 hrs by MTT assay. Format: cell-based. A digest of the protocol:
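MEF cells grown in DMEM with 10% FBS and 1% penicillin-streptomycin to about 80% confluency. Cells trypsinized, plated, and left 24 h at 37 °C in humidified CO2. Compound added at 10 µM in triplicate with DMSO vehicle control, 24 h. MTT 0.5 mg/mL for 4 h in dark, formazan dissolved in DMSO, absorbance read at 570 nm. Mean ± SEM of three independent replicates.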
For orientation: Formazan colour is commonly taken as a measure of viable cells.

Data set [10] concerns MEF. The data set is described as follows: Cytotoxicity against mouse MEF cells at 10 uM incubated for 24 hrs in presence of aggregated alpha-synuclein by MTT assay. Format: cell-based. An outline of the steps:
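MEF cells cultured and plated as for the compound-only cytotoxicity assay. Cells treated in triplicate for 24 h with monomeric α-syn, aggregated α-syn, or α-syn aggregated in presence of compound at 1:1. Viability read by MTT (0.5 mg/mL, 4 h, 570 nm). Mean ± SEM, three replicates; Student's t-test, p<0.05.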

Data set [11] is described as follows: Solubility of the compound in sodium phosphate buffer at pH 7.4. It counts as physicochemical.

Regarding `CC(=O)Nc1ccc(S(=O)(=O)N2CCN(C(=O)CSc3nnc(-c4ccccc4)c(-c4ccccc4)n3)CC2)cc1`, the inhibition result in data set [1], in data set [7] and in data set [8] was “Active” in each case. Also, the inhibition in [2] is more than 50%. In addition, the Activity result in [3] was “Not Active”; in [9] it was “Non-Toxic”; in data set [10], “Non-Toxic”. In addition, the T1/2 in data set [4] came out at 27.5 h. Moreover, the Tlag in data set [5] came to 14.6 h. Further, in [6], the Kapp is 86.6 10^-3/hr. For the same compound, the solubility result in data set [11] is reported as “Insoluble”.
Turning to `CC(=O)Nc1ccc(S(=O)(=O)N2CCN(C(=O)CSc3nnc(-c4ccccc4)c(-c4ccccc4)n3)CC2)cc1F`, the inhibition entry in [1], in [7] and in [8] was “Active” in each case. Also, the inhibition in data set [2] is more than 50%. In addition, the figures for the Activity entry in data set [3], in data set [9] and in [10] were “Not Active”, “Non-Toxic” and “Toxic”, respectively. Further, the T1/2 in data set [4] came out at 28.1 h. Also, the Tlag in data set [5] came to 14.9 h. Also, the Kapp in data set [6] is 121 10^-3/hr. Further, the solubility entry in [11] is “Insoluble”.
Take `O=C(CSc1nnc(-c2ccccc2)c(-c2ccccc2)n1)N1CCN(S(=O)(=O)c2ccccc2[N+](=O)[O-])CC1`: the inhibition result in data set [1] was “Active”. Also, the inhibition in data set [2] was less than 40%. For the same compound, the Activity entry in data set [3] is “Not Active”. Besides, in data set [4], the T1/2 was determined as 29.1 h. The Tlag in data set [5] came to 15.3 h. The Kapp in data set [6] was 123 10^-3/hr. In addition, the solubility entry in [11] is “Insoluble”.
On to `O=C(CSc1nnc(-c2ccccc2)c(-c2ccccc2)n1)N1CCN(S(=O)(=O)c2ccc(Br)cc2)CC1`, for which the inhibition entry in data set [1] and in data set [7] was “Active” in each case. Further, the inhibition in data set [2] was less than 40%. The Activity entry in [3] is listed as “Not Active”; in data set [9] it was “Non-Toxic”; in data set [10], “Non-Toxic”. Besides, in [4], the T1/2 stood at 27 h. Moreover, in [5], the Tlag was found to be 14.4 h. Besides, in [6], the Kapp is 120 10^-3/hr. The inhibition entry in data set [8] was “inactive”. Moreover, in data set [11], the solubility result is “Insoluble”.
As to `O=C(CSc1nnc(-c2ccccc2)c(-c2ccccc2)n1)N1CCN(S(=O)(=O)c2ccc(Cl)cc2Cl)CC1`, the inhibition entry in data set [1] is “Active”. In addition, the Activity entry in data set [3] was “Not Active”. Besides, in data set [4], the T1/2 was 30.4 h. In addition, the Tlag in data set [5] was 13.9 h. Besides, in data set [6], the Kapp was 122 10^-3/hr. In addition, the solubility entry in data set [11] is recorded as “Insoluble”.
As for `Cc1ccc(S(=O)(=O)N2CCN(C(=O)CSc3nnc(-c4ccccc4)c(-c4ccccc4)n3)CC2)cc1`, the inhibition result in data set [1] was “Active”. The inhibition in data set [2] is less than 40%. For the same compound, in data set [3], the Activity result is “Not Active”. For the same compound, the T1/2 in data set [4] is 29.4 h. Also, the Tlag in [5] came out at 14.1 h. The Kapp in data set [6] was 118 10^-3/hr. In data set [11], the solubility entry was “Insoluble”.
Regarding `O=C(CSc1nnc(-c2ccccc2)c(-c2ccccc2)n1)N1CCN(c2ccnc3cc(Cl)ccc23)CC1`, the inhibition entry in data set [1], in [7] and in data set [8] was “Active” each time. In addition, in data set [2], the inhibition is more than 50%. Moreover, the Activity entry in data set [3] is reported as “Not Active”; in data set [9] it was “Non-Toxic”; in [10] it was “Toxic”. Also, the T1/2 in [4] came out at 28.2 h. For the same compound, the Tlag in data set [5] is 15.9 h. The Kapp in data set [6] was 128 10^-3/hr. Further, the solubility entry in data set [11] is “Insoluble”.
Regarding `O=C(CSc1nnc(-c2ccccc2)c(-c2ccccc2)n1)N1CCN(S(=O)(=O)c2ccc3ccccc3c2)CC1`, the inhibition result in data set [1] is “Active”. Further, the Activity result in data set [3] is “Not Active”. Besides, the T1/2 in data set [4] was found to be 30 h. Further, the Tlag in data set [5] stood at 16.1 h. The Kapp in [6] is 116 10^-3/hr. The solubility entry in [11] is reported as “Insoluble”.

For orientation: inhibition means the relative decrease from the control value, in per cent.
